Test results published in ChEMBL document CHEMBL3739352, “Anticonvulsant activity, crystal structures, and preliminary safety evaluation of N-trans-cinnamoyl derivatives of selected (un)modified aminoalkanols” (Eur J Med Chem, 2016).
Calls of active or inactive are those of the source. The calls are words filed in the database; no cut-off is given here.

What was measured:
Mus musculus [1] = test: Neurotoxicity in albino Carworth Farms No.1 mouse at 300 mg/kg, ip after 0.5 hrs by rotarod test; assay type: toxicity, organism-based; details: in vivo
How it was run: (§1)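 Mice (albino Carworth Farms No.1) were dosed i.p. at 30, 100 or 300 mg/kg in 0.5% methylcellulose. They were tested 0.5 and 4 h later on a 1-inch knurled rod rotating at 6 rpm. Neurotoxicity was scored if a mouse could not stay on the rod for at least 1 min in each of three trials. Results are given as animals toxic/animals tested, with deaths noted.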

Mus musculus [2] = test: Neurotoxicity in albino Carworth Farms No.1 mouse at 100 mg/kg, ip after 0.5 hrs by rotarod test; assay type: toxicity, organism-based; details: in vivo; how it was run: as §1
Mus musculus [3] = test: Anticonvulsant activity in albino Carworth Farms No.1 mouse assessed as protection against subcutaneous dosed pentetrazol-induced seizures at 300 mg/kg, ip after 4 hrs; assay type: functional, organism-based
How it was run: (§2)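 Mouse i.p. screen in Carworth Farms No.1 albino mice at 30, 100 or 300 mg/kg in 0.5% methylcellulose. Testing was at 0.5 and 4 h after injection, by maximal electroshock or by subcutaneous pentetrazol challenge. Scoring was number protected / number used.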

Mus musculus [4] = test: Neurotoxicity in albino Carworth Farms No.1 mouse at 30 mg/kg, ip after 0.5 hrs by rotarod test; assay type: toxicity, organism-based; details: in vivo; how it was run: as §1
Mus musculus [5] = test: Anticonvulsant activity in albino Carworth Farms No.1 mouse assessed as protection against subcutaneous dosed pentetrazol-induced seizures at 300 mg/kg, ip after 0.5 hrs; assay type: functional, organism-based; how it was run: as §2
Mus musculus [6] = test: Anticonvulsant activity in albino Carworth Farms No.1 mouse assessed as protection against subcutaneous dosed pentetrazol-induced seizures at 100 mg/kg, ip after 4 hrs; assay type: functional, organism-based; how it was run: as §2
Mus musculus [7] = test: Anticonvulsant activity in albino Carworth Farms No.1 mouse assessed as protection against subcutaneous dosed pentetrazol-induced seizures at 100 mg/kg, ip after 0.5 hrs; assay type: functional, organism-based; how it was run: as §2
Mus musculus [8] = test: Anticonvulsant activity in albino Carworth Farms No.1 mouse assessed as protection against subcutaneous dosed pentetrazol-induced seizures at 30 mg/kg, ip after 4 hrs; assay type: functional, organism-based; how it was run: as §2
Mus musculus [9] = test: Anticonvulsant activity in albino Carworth Farms No.1 mouse assessed as protection against subcutaneous dosed pentetrazol-induced seizures at 30 mg/kg, ip after 0.5 hrs; assay type: functional, organism-based; how it was run: as §2
Mus musculus [10] = test: Anticonvulsant activity in albino Carworth Farms No.1 mouse assessed as protection against maximal electroshock-induced seizures at 300 mg/kg, ip after 4 hrs; assay type: functional, organism-based; how it was run: as §2
Mus musculus [11] = test: Anticonvulsant activity in albino Carworth Farms No.1 mouse assessed as protection against maximal electroshock-induced seizures at 300 mg/kg, ip after 0.5 hrs; assay type: functional, organism-based; how it was run: as §2
Mus musculus [12] = test: Anticonvulsant activity in albino Carworth Farms No.1 mouse assessed as protection against maximal electroshock-induced seizures at 100 mg/kg, ip after 4 hrs; assay type: functional, organism-based; how it was run: as §2
Mus musculus [13] = test: Anticonvulsant activity in albino Carworth Farms No.1 mouse assessed as protection against maximal electroshock-induced seizures at 100 mg/kg, ip after 0.5 hrs; assay type: functional, organism-based; how it was run: as §2
Mus musculus [14] = test: Anticonvulsant activity in albino Carworth Farms No.1 mouse assessed as protection against maximal electroshock-induced seizures at 30 mg/kg, ip after 0.5 hrs; assay type: functional, organism-based; how it was run: as §2
Mus musculus [15] = test: Anticonvulsant activity in albino Carworth Farms No.1 mouse assessed as protection against maximal electroshock-induced seizures at 30 mg/kg, ip after 4 hrs; assay type: functional, organism-based; how it was run: as §2
Mus musculus [16] = test: Neurotoxicity in albino Carworth Farms No.1 mouse at 30 mg/kg, ip after 4 hrs by rotarod test; assay type: toxicity, organism-based; details: in vivo; how it was run: as §1
Mus musculus [17] = test: Neurotoxicity in albino Carworth Farms No.1 mouse at 100 mg/kg, ip after 4 hrs by rotarod test; assay type: toxicity, organism-based; details: in vivo; how it was run: as §1
Mus musculus [18] = test: Neurotoxicity in albino Carworth Farms No.1 mouse at 300 mg/kg, ip after 4 hrs by rotarod test; assay type: toxicity, organism-based; details: in vivo; how it was run: as §1
[19] = Lipophilicity of the compound using 95% methanol in water at 1 mg/ml by RT-TLC analysis; assay type: physicochemical; details: buffer
How it was run: (§3)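 Reversed-phase TLC with a methanol–water mobile phase at the stated methanol content (v/v). Compounds were spotted from 1 mg/mL methanol solutions after 1 h chamber saturation and located under UV light. Rf was measured and RM = log(1/Rf − 1) calculated.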

[20] = Lipophilicity of the compound using 90% methanol in water at 1 mg/ml by RT-TLC analysis; assay type: physicochemical; details: buffer; how it was run: as §3
[21] = Lipophilicity of the compound using 85% methanol in water at 1 mg/ml by RT-TLC analysis; assay type: physicochemical; details: buffer; how it was run: as §3
[22] = Lipophilicity of the compound using 75% methanol in water at 1 mg/ml by RT-TLC analysis; assay type: physicochemical; details: buffer; how it was run: as §3
[23] = Lipophilicity of the compound using 65% methanol in water at 1 mg/ml by RT-TLC analysis; assay type: physicochemical; details: buffer; how it was run: as §3
[24] = Lipophilicity of the compound at 1 mg/ml by RT-TLC analysis relative to 0% methanol; assay type: physicochemical; details: methanol/water
How it was run: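 Reversed-phase TLC used methanol–water mobile phases of 95–65% methanol. Compounds were applied from 1 mg/mL methanol solutions after 1 h chamber saturation, with UV detection. RM = log(1/Rf − 1) was calculated at each methanol level and extrapolated linearly (RM = RM0 + bC) to 0% methanol to give RM0.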

Rattus norvegicus [25] = test: Neurotoxicity in Sprague-Dawley rat at 30 mg/kg, po after 4 hrs; assay type: toxicity, organism-based; details: in vivo
How it was run: (§4)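 Sprague-Dawley rats were given 30 mg/kg orally in 0.5% methylcellulose. Neurotoxicity was checked at 0.25, 0.5, 1.0, 2.0 and 4 h after dosing. Results are given as number of rats showing neurotoxicity/number tested.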

Rattus norvegicus [26] = test: Neurotoxicity in Sprague-Dawley rat at 30 mg/kg, po after 2 hrs; assay type: toxicity, organism-based; details: in vivo; how it was run: as §4
Rattus norvegicus [27] = test: Neurotoxicity in Sprague-Dawley rat at 30 mg/kg, po after 1 hr; assay type: toxicity, organism-based; details: in vivo; how it was run: as §4
Rattus norvegicus [28] = test: Neurotoxicity in Sprague-Dawley rat at 30 mg/kg, po after 0.25 hrs; assay type: toxicity, organism-based; details: in vivo; how it was run: as §4
Rattus norvegicus [29] = test: Neurotoxicity in Sprague-Dawley rat at 30 mg/kg, po after 0.5 hrs; assay type: toxicity, organism-based; details: in vivo; how it was run: as §4
Rattus norvegicus [30] = test: Anticonvulsant activity in Sprague-Dawley rat assessed as protection against maximal electroshock-induced seizures at 30 mg/kg, po after 4 hrs; assay type: functional, organism-based
How it was run: (§5)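 Sprague-Dawley rats were given 30 mg/kg p.o. in 0.5% methylcellulose. Maximal electroshock was applied at 0.25, 0.5, 1.0, 2.0 and 4 h after dosing. Results are reported as number of rats protected / number tested.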

Rattus norvegicus [31] = test: Anticonvulsant activity in Sprague-Dawley rat assessed as protection against maximal electroshock-induced seizures at 30 mg/kg, po after 2 hrs; assay type: functional, organism-based; how it was run: as §5
Rattus norvegicus [32] = test: Anticonvulsant activity in Sprague-Dawley rat assessed as protection against maximal electroshock-induced seizures at 30 mg/kg, po after 1 hr; assay type: functional, organism-based; how it was run: as §5
Rattus norvegicus [33] = test: Anticonvulsant activity in Sprague-Dawley rat assessed as protection against maximal electroshock-induced seizures at 30 mg/kg, po after 0.5 hrs; assay type: functional, organism-based; how it was run: as §5
Rattus norvegicus [34] = test: Anticonvulsant activity in Sprague-Dawley rat assessed as protection against maximal electroshock-induced seizures at 30 mg/kg, po after 0.25 hrs; assay type: functional, organism-based; how it was run: as §5

Compound	Activity (Mus musculus [1])	Activity (Mus musculus [2])	Activity (Mus musculus [3])	Activity (Mus musculus [4])	Activity (Mus musculus [5])	Activity (Mus musculus [6])	Activity (Mus musculus [7])	Activity (Mus musculus [8])	Activity (Mus musculus [9])	Activity (Mus musculus [10])	Activity (Mus musculus [11])	Activity (Mus musculus [12])	Activity (Mus musculus [13])	Activity (Mus musculus [14])	Activity (Mus musculus [15])	Rm [19]	Rm [20]	Rm [21]	Rm [22]	Rm [23]	other results
COC(=O)C(NC(=O)/C=C/c1ccccc1)C(C)C (racemic)	Non-toxic	Non-toxic	inactive	Non-toxic	inactive	inactive	inactive	inactive	inactive	inactive	Active	inactive	inactive	inactive	inactive	-0.52	-0.31	-0.03	0.05	0.58	Activity (Mus musculus [16]): Non-toxic; Activity (Mus musculus [17]): Non-toxic; Activity (Mus musculus [18]): Non-toxic; Rm [24]: 2.742
CC(=O)OCC(C)NC(=O)/C=C/c1ccccc1 (racemic)	Non-toxic	Non-toxic	inactive	Non-toxic	inactive	inactive	inactive	inactive	inactive	inactive	Active	inactive	Active	inactive	inactive	-0.58	-0.48	-0.21	-0.07	0.19	Activity (Rattus norvegicus [25]): Non-toxic; Activity (Rattus norvegicus [26]): Non-toxic; Activity (Rattus norvegicus [27]): Non-toxic; Activity (Rattus norvegicus [28]): Non-toxic; Activity (Rattus norvegicus [29]): Non-toxic; Activity (Rattus norvegicus [30]): inactive; Activity (Rattus norvegicus [31]): inactive; Activity (Rattus norvegicus [32]): inactive; Activity (Rattus norvegicus [33]): inactive; Activity (Rattus norvegicus [34]): inactive; Activity (Mus musculus [16]): Non-toxic; Activity (Mus musculus [17]): Non-toxic; Activity (Mus musculus [18]): Non-toxic; Rm [24]: 1.88
CC(C)(CO)NC(=O)/C=C/c1ccccc1	Non-toxic	Non-toxic	inactive	Non-toxic	Active	inactive	inactive	inactive	inactive	inactive	Active	inactive	inactive	inactive	inactive	-0.63	-0.5	-0.25	-0.14	0.29	Activity (Mus musculus [16]): Non-toxic; Activity (Mus musculus [17]): Non-toxic; Activity (Mus musculus [18]): Non-toxic; Rm [24]: 2.151
CCC(COC(C)=O)NC(=O)/C=C/c1ccccc1 (stereo not given)	Non-toxic	Non-toxic	inactive	Non-toxic	inactive	inactive	inactive	inactive	inactive	inactive	inactive	inactive	inactive	inactive	inactive	-0.58	-0.43	-0.14	-0.05	0.29	Rm [24]: 2.118
O=C(/C=C/c1ccccc1)NCCCCCO	Non-toxic	Non-toxic	inactive	Non-toxic	inactive	inactive	inactive	inactive	inactive	inactive	inactive	inactive	inactive	inactive	inactive	-0.69	-0.52	-0.27	-0.18	0.19	Activity (Mus musculus [16]): Non-toxic; Activity (Mus musculus [17]): Non-toxic; Activity (Mus musculus [18]): Non-toxic; Rm [24]: 1.983
CC(=O)OC(C)CNC(=O)/C=C/c1ccccc1 (racemic)	Non-toxic	Non-toxic	inactive	Non-toxic	Active	inactive	inactive	inactive	inactive	Active	Active	inactive	inactive	inactive	inactive	-0.58	-0.48	-0.19	-0.1	0.25	Activity (Rattus norvegicus [25]): Non-toxic; Activity (Rattus norvegicus [26]): Non-toxic; Activity (Rattus norvegicus [27]): Non-toxic; Activity (Rattus norvegicus [28]): Non-toxic; Activity (Rattus norvegicus [29]): Non-toxic; Activity (Rattus norvegicus [30]): inactive; Activity (Rattus norvegicus [31]): inactive; Activity (Rattus norvegicus [32]): inactive; Activity (Rattus norvegicus [33]): inactive; Activity (Rattus norvegicus [34]): inactive; Activity (Mus musculus [16]): Non-toxic; Activity (Mus musculus [17]): Non-toxic; Activity (Mus musculus [18]): Non-toxic; Rm [24]: 2.003
CC(=O)CNC(=O)/C=C/c1ccccc1	Non-toxic	Non-toxic	inactive	Non-toxic	inactive	inactive	inactive	inactive	inactive	inactive	Active	inactive	inactive	inactive	inactive	-0.63	-0.52	-0.33	-0.21	0.05	Activity (Mus musculus [16]): Non-toxic; Activity (Mus musculus [17]): Non-toxic; Activity (Mus musculus [18]): Non-toxic; Rm [24]: 1.478
